# High-throughput results (PubChem)
# Compounds with a hit are over-represented: about 2.8% of the library has one in this group of screens.
# NPY-Y2 antag: blocks the human neuropeptide Y Y2 receptor | P49146 | NPY-Y2 expressing cells, antagonist mode | inhibition, % at 2.7 µM | actives 0.99% (n = 140,000) | AID 793; in the data active = inhibition above about 17%;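 note: 0% = vehicle with agonist challenge and 100% = reference antagonist with challenge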
# Target sequence (P49146 whole entry, looked up): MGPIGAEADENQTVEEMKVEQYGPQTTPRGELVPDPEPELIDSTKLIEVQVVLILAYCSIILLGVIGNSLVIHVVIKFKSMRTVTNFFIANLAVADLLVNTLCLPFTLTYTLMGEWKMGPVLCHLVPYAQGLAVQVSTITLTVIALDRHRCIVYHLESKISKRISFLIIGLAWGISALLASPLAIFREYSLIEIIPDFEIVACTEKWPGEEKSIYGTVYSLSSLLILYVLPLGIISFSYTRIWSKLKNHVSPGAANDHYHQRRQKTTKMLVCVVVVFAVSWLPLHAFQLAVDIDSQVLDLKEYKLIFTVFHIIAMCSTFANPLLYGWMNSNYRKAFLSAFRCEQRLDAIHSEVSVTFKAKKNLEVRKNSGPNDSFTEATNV
# NPY1 pot ag: potentiates or activates human NPY-Y1 receptor; P25929; NPY-Y1 expressing cells, potentiator/agonist activation; activation, % at 3.6 µM; actives 0.37% (n = 220,000); in the data active = activation above about 33%, passing the limit was not always enough;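 note: cells stimulated with NPY at EC10 then isoproterenol at EC100; 0% = low agonist plus stimulus and 100% = saturating agonist plus stimulus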
# PGE2 EP2 inh: inhibitors of human EP2 prostaglandin E2 receptor | P43116 | C6 glioma cells expressing human EP2, cAMP TR-FRET; cells stimulated with saturating PGE2 | inhibition, % at 25 µM | actives 0.52% (n = 260,000) | AID 1422;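 active = percent inhibition above 40 after rounding to a whole number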;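 note: rat C6 glioma host cells with rolipram phosphodiesterase inhibitor present; the protocol text gives 20 µM as final concentration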
# NPY2 pot ag: potentiators or agonists of human neuropeptide Y receptor Y2 | P49146 | cells expressing NPY-Y2, potentiator/agonist read-out | AID 1359 | activation, % at 3.6 µM | actives 0.45% (n = 220,000); in the data active = activation above about 27%;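 note: cells stimulated with NPY near EC25 plus isoproterenol at EC100; 0% = vehicle plus submaximal agonist and 100% = vehicle plus saturating agonist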
# NPY Y1 blocker: NPY-Y1 (human) receptor antagonism; inhibition, % at 3.6 µM; actives 1% (n = 200,000); HEK293-CNG Y1 cells, membrane potential fluorescence; NPY at EC95, then isoproterenol; AID 1040;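 active = inhibition above the campaign mean inhibition of all tested compounds plus 3 SD, cut at about 20% in these data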;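 note: 0% = DMSO wells given NPY plus isoproterenol and 100% = isoproterenol alone without NPY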
#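 System: HEK293 cells with Y1 receptor plus CNG channel / Probe or stimulus: NPY 25 nM then isoproterenol 1 µM plus Ro 20-1724 25 µM / Compound: one concentration, 3.6 µM, in 0.4% DMSO / Schedule: compound incubation 1 h at room temperature, readout 45 min post-stimulation / Measured by: membrane potential fluorescence / Read-out: % inhibition of NPY effect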
# EP2 mod: modulates human prostaglandin E2 receptor EP2 signaling | EP2-expressing cells, cAMP HTRF FRET, PGE2 co-stimulation | AID 940 | actives 0.83% (n = 260,000) | induction, % at 25 µM;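 active = compounds whose cAMP rise, as percent of the full-agonist control response, exceeds 60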;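 note: rat C6 glioma line stably carrying human EP2 under a CMV promoter; the protocol text gives 20 µM as final concentration; 100% = response of wells given 1 µM PGE2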
# * = called active by the depositor; nt = not tested or not shown; ! = a repeat was not active.
SMILES,NPY-Y2 antag,NPY1 pot ag,PGE2 EP2 inh,NPY2 pot ag,NPY Y1 blocker,EP2 mod
C=CCc1cc(C)ccc1OCC(O)CN1CCN(c2ccccc2)CC1 (configuration not stated),9,54*,3,56*,-7,1
C#CCNC(=O)/C=C/c1ccc(C)cc1,2,-1,5,3,5,-3
C=CCn1c(=N)n(CC(O)COc2ccccc2OC)c2ccccc21 (configuration not stated),12,-8,10,-9,12,-27
Cc1ccc(S(=O)(=O)O[C@H]2C[C@@H](C(C)(C)C)CC[C@@H]2c2ccccc2)cc1,nt,nt,43*,nt,nt,32
COC1C(O)C(O)C(O)[C@@H](O)C1O (some centres not stated),nt,nt,13,nt,nt,14
CCCN(CCC)C(=O)NC1CC(=O)N(c2ccc(OC)cc2)C1 (configuration not stated),3,-3,68*,2,3,-8
O=C(CSc1nnc(-c2ccccc2Cl)o1)Oc1ccc(Br)cc1,5,-54,47*!,-27,0,-1
Cc1ccc2oc(=O)n(CCCOc3ccccc3C)c2c1,nt,-28,17,-7,17,32
N=c1c2c(-c3ccccc3)c(-c3ccccc3)n(Cc3ccco3)c2ncn1Cc1ccco1,32*,33,18,22,22*,-40
Clc1ccc(CNCc2ccco2)c(Cl)c1,nt,nt,5,nt,nt,-12
Nc1cc2nsnc2cc1Br,1,-16,138*,-18,5,-201
FC(F)(F)c1cc(-c2ccccc2)nc(N2CCCCC2)n1,1,-6,4,20,6,25
CC(=O)[C@H]1CC[C@@H]2[C@]1(C)CC=C1[C@@]23C=C[C@@]2(C[C@H](O)CC[C@@]12C)[C@H](C(=O)O)[C@@H]3C(=O)O,nt,nt,41*,nt,nt,34
Cc1ccc(NC(=O)COc2ccccc2CNC(C)(C)CC(C)(C)C)cc1,25*,-18,9,-36,30*,-21
CC(CN1CCN(C)CC1)OC(=O)COc1ccc(F)cc1 (configuration not stated),nt,nt,13,nt,nt,14
CC(C)c1[nH]nc2c1C(c1cccnc1)C(C#N)=C(N)O2 (configuration not stated),1,-5,8,-6,1,15
Cn1cc(-c2nnc(-c3cccc(F)c3)o2)c2ccccc21,nt,nt,11,nt,nt,9
COc1ccc(OC)c(NC(=O)CSc2nc(C3CCCCC3)nc3ccccc23)c1,nt,nt,13,nt,nt,61*
c1ccc2c3c([nH]c2c1)-c1[nH]ncc1CC3,-1,10,10,-1,-6,-48
Cc1cccc(-c2nnc(-c3ccc(C)o3)o2)c1,nt,nt,12,nt,nt,-32
CC(C(=O)Nc1ccccc1Oc1ccccc1)c1ccccc1 (configuration not stated),1,8,6,-1,2,64*
O=C1c2ccccc2C(Nc2ccccc2)N1Cc1ccc2c(c1)OCO2 (configuration not stated),nt,-19,9,-28,nt,72*
Cc1cc(-c2[nH]nc3c2C(c2ccc(C(F)(F)F)cc2)C(C#N)=C(N)O3)c(C)s1 (configuration not stated),nt,nt,12,nt,nt,61*
Cc1ccc(-n2c(SCC(=O)NC3CCS(=O)(=O)C3)nc3ccccc3c2=O)cc1 (configuration not stated),nt,1,9,-6,-1,-10
O=C(O)c1c(Cl)c(Cl)c(Cl)c(Cl)c1C(=O)Nc1ccc2cn[nH]c2c1,nt,nt,58*,nt,nt,-4
SMILES,NPY-Y2 antag,NPY1 pot ag,PGE2 EP2 inh,NPY2 pot ag,NPY Y1 blocker,EP2 mod
Nc1c(C(O)(C(F)(F)F)C(F)(F)F)cc(C(O)(C(F)(F)F)C(F)(F)F)c2ccccc12,-7,48*,25,77*,-26,-12
CCc1ccc2[nH]c(=O)c(CN(Cc3cccs3)C(=S)Nc3cccc(C)c3)cc2c1,nt,nt,14,nt,nt,-52
C=CCNC(=S)NNC(=O)C(CCCC)CC(O)COCC(C)C (configuration not stated),nt,3,120*,2,nt,-2
O=C(Nc1ccccc1Oc1ccccc1)C1CCCC1,3,-3,7,-7,6,61*
C=CCc1ccccc1OCC(O)CN1CCN(CCN2C(=O)c3cccc4cccc(c34)C2=O)CC1 (configuration not stated),3,54*,8,45*,-6,-37
Oc1ccc(-c2csc(-c3ccccc3)n2)c(O)c1,nt,nt,48*,nt,nt,-142
O=C(O)CSc1nc2ccccc2c2c1CCCC2,nt,nt,9,nt,nt,88*
O=C(CSc1nnc2scc(-c3ccccc3)n12)NC1CCCCC1,nt,nt,11,nt,nt,-9
N#Cc1c(NC(=O)CSc2nnc(-c3ccco3)n2-c2ccccc2)sc2c1CCC2,1,111*,16,43*,-4,14
OC(COCC1COc2ccccc2O1)CN1CCN(c2ccccc2)CC1 (configuration not stated),1,29,8,34*,0,-3
Cc1ccc(-c2cc(-c3ccc4c(c3)OCO4)c(C#N)c(N)n2)o1,5,-7,10,-2,3,11
CCc1nc2ccc(C)cc2c(C(=O)NC2CCCCC2C)c1C (configuration not stated),30*,-97,5,-53,64*,28
Oc1ccc(Cl)cc1/C=C/c1ccc2cccc(O)c2n1,nt,15,6,2,-10,-56
c1cnc(N2CCN(c3nc4ccccc4n4cnnc34)CC2)nc1,2,-10,3,5,4,-15
c1ccc(CCNc2ccnc3cc4ccccc4cc23)cc1,nt,-9,58*,17,18,-83
O=C(N/N=C/c1c[nH]c2ccccc12)c1cccc([N+](=O)[O-])c1,5,-13,6,8,-7,-14
CC1=CN2C(=N)/C(=C/c3ccc([N+](=O)[O-])o3)C(=O)N=C2S1,2,-1,104*,-1,-1,-10
COc1cc(NS(=O)(=O)c2ccc(NC(=S)NC(=O)c3cccnc3)cc2)ncn1,nt,nt,9,nt,nt,-69
O=C(CN1CCOCC1)Nc1ccc(Cl)c(NC(=O)c2ccc(Cl)cc2)c1,nt,nt,19,nt,nt,-26
CCOc1ccc(Cn2c3ccc(OC)cc3c3nc4ccccc4nc32)cc1,11,-2,5,8,8,18
COc1ccccc1CNC(=O)c1csc(Cc2ccc(Cl)cc2)n1,4,6,15,-6,2,62*
